From ChEMBL document CHEMBL4152381, “Discovery of Benzoazepinequinoline (BAQ) Derivatives as Novel, Potent, Orally Bioavailable Respiratory Syncytial Virus Fusion Inhibitors” (J Med Chem, 2018)

Assays:
[1] = Cytotoxicity against human Hep2 cells assessed as decrease in cell viability after 5 days by CCK8 assay; assay type: cell-based; settings: HEp-2 cells
Procedure, shortened: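 Uninfected HEp-2 cells, seeded at 6000 per well, were cultured 5 days with serially diluted compound alongside the CPE assay. Viability was read by CCK-8, and CC50 was the concentration cytotoxic to 50% of cells.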

[2] = Therapeutic index, ratio of CC50 for human Hep2 cells to EC50 for inhibition of RSV long fusion protein assessed as protection against virus induced cytopathic effect in infected human Hep2 cells; assay type: toxicity, cell-based; settings: HEp-2 cells, read-out: Ratio CC50/EC50
Procedure, shortened: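 Index computed as CC50/EC50. CC50 came from uninfected HEp-2 cells and EC50 from 50% reduction of RSV Long CPE in HEp-2 cells (MOI 0.02). Both assays ran 5 days with serially diluted compound and a CCK-8 viability read-out.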

[3] = Intrinsic clearance in rat liver microsomes; assay type: ADME, microsome; settings: read-out: CLH
Procedure, shortened: (§1)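 Intrinsic clearance was measured in human, rat or mouse liver microsomes and reported as scaled clearance.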

[4] = Intrinsic clearance in mouse liver microsomes; assay type: ADME, microsome; settings: read-out: CLH; procedure, shortened: as §1
[5] = Intrinsic clearance in human liver microsomes; assay type: ADME, microsome; settings: read-out: CLH; procedure, shortened: as §1
[6] = AUC (0 to infinity) in Wistar-Han rat at 2 mg/kg, iv after 15 mins to 24 hrs by LC/MS/MS analysis; assay type: ADME, organism-based; set-up: dose 2 mg/kg, route intravenous, time infinity; settings: in vivo
[7] = Volume of distribution at steady state in Wistar-Han rat at 2 mg/kg, iv after 15 mins to 24 hrs by LC/MS/MS analysis; assay type: ADME, organism-based; settings: in vivo, read-out: Vdss
Procedure, shortened: (§2)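 Single-dose PK in male Wistar rats at 2 mg/kg iv and 10 mg/kg po. Plasma clearance, Vss, iv half-life, AUC and oral bioavailability were derived.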

[8] = Solubility of the compound by LYSA; assay type: physicochemical
Procedure, shortened: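 Solubility measured by lyophilization solubility assay (LYSA), reported in μg/mL.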

[9] = Fraction unbound in mouse plasma; assay type: ADME, cell-free
[10] = Clearance in Wistar-Han rat at 2 mg/kg, iv after 15 mins to 24 hrs by LC/MS/MS analysis; assay type: ADME, organism-based; settings: in vivo; procedure, shortened: as §2
[11] = Effective permeability of the compound by PAMPA; assay type: ADME; settings: read-out: Peff
Procedure, shortened: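 Parallel artificial membrane permeability assay, with permeability reported in 10−6 cm/s.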

[12] = Fraction unbound in human plasma; assay type: ADME, cell-free
[13] = Oral bioavailability in Wistar-Han rat at 10 mg/kg after 15 mins to 24 hrs by LC/MS/MS analysis; assay type: ADME, organism-based; settings: in vivo; procedure, shortened: as §2
[14] = Half life in Wistar-Han rat at 2 mg/kg, iv by LC/MS/MS analysis; assay type: ADME, organism-based; settings: in vivo; procedure, shortened: as §2
[15] = AUC (0 to infinity) in Wistar-Han rat at 10 mg/kg, po after 15 mins to 24 hrs by LC/MS/MS analysis; assay type: ADME, organism-based; set-up: dose 10 mg/kg, time infinity, route oral; settings: in vivo
[16] = Drug metabolism in rat liver microsomes assessed as dealkylation; assay type: ADME, microsome
[17] = Drug metabolism in mouse liver microsomes assessed as oxidation; assay type: ADME, microsome
[18] = Drug metabolism in rat liver microsomes assessed as oxidation; assay type: ADME, microsome
[19] = Drug metabolism in mouse liver microsomes assessed as dealkylation; assay type: ADME, microsome

| SMILES | CC50 at 120 h [1] | selectivity ratio [2] | other results |
| --- | --- | --- | --- |
| NCC(O)CNc1cc(N2CCCc3ccccc3C2)nc2ccccc12 (stereo unspecified) | 21 µM | 95 | – |
| NCCNc1cc(N2CCc3ccccc3C2)nc2ccccc12 | 15 µM | 7 | – |
| NCC(O)CNc1cc(N2Cc3ccccc3C2)nc2ccccc12 (stereo unspecified) | 2.9 µM | – | – |
| Cc1ccc2nc(N3CCCc4cc(F)ccc4C3)cc(NCCN)c2c1 | > 3.2 µM | > 7 | CLint scaled [3]: 33 mL/min/kg; CLint scaled [4]: 31 mL/min/kg; CLint scaled [5]: 8 mL/min/kg |
| Cc1ccc2nc(N3CCCc4ccccc4C3)cc(NCCN)c2c1 | 9.4 µM | 129 | – |
| Cc1ccc2nc(N3CCS(=O)(=O)c4ccccc4C3)cc(NCCN)c2c1 | 66 µM | 16500 | AUC(0-inf) [6]: 346 ng·h/mL; Vd [7]: 17 L/kg; solubility [8]: > 466 µg/mL; fraction unbound [9]: 0.08; clearance [10]: 97 mL/min/kg; Papp [11]: 0.12 ×10⁻⁶ cm/s; CLint scaled [3]: 8 mL/min/kg; fraction unbound [12]: 0.078; CLint scaled [4]: 1 mL/min/kg; CLint scaled [5]: 5 mL/min/kg; bioavailability [13]: 0%; half-life [14]: 4.5 h |
| NCCNc1cc(N2CCCc3ccccc3C2)nc2ccccc12 | 23 µM | 115 | AUC(0-inf) [15]: 510 ng·h/mL; AUC(0-inf) [6]: 324 ng·h/mL; Vd [7]: 73 to 106 L/kg; solubility [8]: > 460 µg/mL; Drug metabolism [16]: Metabolite_Detected; clearance [10]: 89 to 106 mL/min/kg; Drug metabolism [17]: Metabolite_Detected; Papp [11]: 0.99 ×10⁻⁶ cm/s; CLint scaled [3]: 23 mL/min/kg; Drug metabolism [18]: Metabolite_Detected; CLint scaled [4]: 19 mL/min/kg; Drug metabolism [19]: Metabolite_Detected; CLint scaled [5]: 10 mL/min/kg; bioavailability [13]: 32%; half-life [14]: 12 h |
| NCCNc1cc(N2CCCc3ccccc3C2)nc2c(Cl)cccc12 | 25 µM | 23 | – |
| NC(=O)NCCNc1cc(N2CCc3ccccc3C2)nc2ccccc12 | 80 µM | 5 | – |
| NCCNc1cc(N2CCS(=O)(=O)c3ccccc3C2)nc2ccccc12 | 94 µM | 8540 | CLint scaled [3]: 3 mL/min/kg |
| NCCNc1cc(N2CCCc3ccccc3C2)nc2ccc(C(F)(F)F)cc12 | 6.7 µM | 6 | – |
| NCCCCNc1cc(N2CCc3ccccc3C2)nc2ccccc12 | 7.4 µM | – | – |
| NCCNc1cc(N2CCCc3ccccc3C2)nc2cccc(Cl)c12 | 23 µM | 3 | – |
| NCCNc1cc(N2CCCc3ccccc3C2)nc2ccc(F)cc12 | 8 µM | 5 | – |
| NCCNc1cc(N2CCCc3ccccc3C2)nc2cc(Cl)ccc12 | 7.5 µM | 2 | – |
| CS(=O)(=O)c1ccc2nc(N3CCCc4ccccc4C3)cc(NCCN)c2c1 | 13 µM | 2 | – |

| SMILES | CC50 at 120 h [1] | selectivity ratio [2] | other results |
| --- | --- | --- | --- |
| CC(O)CNc1cc(N2CCc3ccccc3C2)nc2ccccc12 (stereo unspecified) | 89 µM | – | – |
| Cc1ccc2nc(N3CCC(F)(F)c4ccccc4C3)cc(NCCN)c2c1 | 6.6 µM | 106 | – |
| Cc1ccc2nc(N3CCCc4ccc(F)cc4C3)cc(NCCN)c2c1 | > 3.2 µM | > 32 | CLint scaled [3]: 160 mL/min/kg; CLint scaled [4]: 24 mL/min/kg; CLint scaled [5]: 6 mL/min/kg |
| Cc1ccc2nc(N3CCS(=O)(=O)c4ccccc4C3)cc(NCCCCCN)c2c1 | 21 µM | 778 | – |
| NCCNc1cc(N2CCOc3ccccc3C2)nc2ccccc12 | > 10 µM | > 43 | CLint scaled [3]: 20 mL/min/kg; CLint scaled [4]: 25 mL/min/kg; CLint scaled [5]: 14 mL/min/kg |
| NCCNc1cc(N2CCCc3ccccc3C2)nc2ccc(Cl)cc12 | > 3.2 µM | > 27 | – |
| Cc1ccc2nc(N3CCS(=O)(=O)c4ccccc4C3)cc(NCCCCN)c2c1 | 92 µM | 13100 | – |
| NCC(O)CNc1cc(N2CCc3ccccc3C2)nc2ccccc12 (stereo unspecified) | 21 µM | 95 | – |
| NCCCNc1cc(N2CCc3ccccc3C2)nc2ccccc12 | 8.4 µM | 1 | – |
| OCC(O)CNc1cc(N2CCc3ccccc3C2)nc2ccccc12 (stereo unspecified) | 66 µM | 3 | – |
| COc1ccc2nc(N3CCCc4ccccc4C3)cc(NCCN)c2c1 | 4.8 µM | 15 | – |
| Cc1ccc2nc(N3CCS(=O)(=O)c4ccccc4C3)cc(NCCCN)c2c1 | 21 µM | 21000 | – |
| N=C(N)NCCNc1cc(N2CCc3ccccc3C2)nc2ccccc12 | > 100 µM | 43 | – |
| Cc1ccc2nc(N3CCNc4ccccc4C3)cc(NCCN)c2c1 | 12 µM | 52 | CLint scaled [3]: 43 mL/min/kg; CLint scaled [4]: 19 mL/min/kg; CLint scaled [5]: 5 mL/min/kg |
| Cc1ccc2nc(N3CC(=O)Nc4ccccc4C3)cc(NCCN)c2c1 | 55 µM | 177 | CLint scaled [3]: 21 mL/min/kg; CLint scaled [4]: 11 mL/min/kg |
